ChEMBL document CHEMBL1145019, “The power of visual imagery in drug design. Isopavines as a new class of morphinomimetics and their human opioid receptor binding activity” (J Med Chem, 2003)
Calls of active or inactive are those of the source. The rule behind the calls is not given here.

Assays:
[1] = biological target: Delta-type opioid receptor (Homo sapiens, UniProt P41143); assay: In vitro binding affinity against cloned human Opioid receptor delta 1 expressed in HEK 293S cells; type: cell-based, HEK293
Summary of the method: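 Compounds tested at 5 or 10 concentrations in duplicate, in 50 mM Tris, 3 mM MgCl2, 1 mg/mL BSA, pH 7.4. Bound radioactivity measured at equilibrium by filtration. Nonspecific binding defined with 10 µM naloxone. IC50 from a two-parameter logistic fit.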

[2] = biological target: T1, Mu-type opioid receptor (Homo sapiens, UniProt P35372); assay: biochemical; type: cell-based, HEK293
[3] = biological target: Kappa-type opioid receptor (Homo sapiens, UniProt P41145); assay: biochemical; type: cell-based, HEK293
[4] = Selectivity of mu IC50 to that of delta IC50 was calculated; NA means Insufficient binding potency
Summary of the method: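 Ratio = delta IC50 / mu IC50, from radioligand displacement on HEK-293S P2 membranes expressing human receptors. […] Tris 50 mM, MgCl2 3 mM, BSA 1 mg/mL, pH 7.4. Filtration at equilibrium; 10 µM naloxone defined nonspecific binding. IC50 from logistic fits.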

[5] = biological target: T1, Mu-type opioid receptor; assay: Tested for effective concentration against cloned human Opioid receptor mu 1
Summary of the method: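 GTP[γ]35S binding using HEK-293S membranes expressing hμ (0.2 pmol/mg protein). Filtration after 1 h. Stimulated binding defined with 30 µM DAMGO. EC50 from a three-parameter logistic fit.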

Chain of Delta-type opioid receptor (P41143 whole entry): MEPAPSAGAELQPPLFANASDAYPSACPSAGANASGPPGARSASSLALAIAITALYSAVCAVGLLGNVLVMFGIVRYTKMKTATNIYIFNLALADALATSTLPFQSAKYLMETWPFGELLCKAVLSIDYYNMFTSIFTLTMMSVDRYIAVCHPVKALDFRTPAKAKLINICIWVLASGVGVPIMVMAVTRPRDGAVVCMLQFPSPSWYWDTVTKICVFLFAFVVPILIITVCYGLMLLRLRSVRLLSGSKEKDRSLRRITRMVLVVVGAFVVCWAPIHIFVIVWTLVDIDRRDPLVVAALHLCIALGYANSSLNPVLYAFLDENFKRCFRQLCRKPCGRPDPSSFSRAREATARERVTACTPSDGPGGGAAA
Chain of Kappa-type opioid receptor (P41145 whole entry): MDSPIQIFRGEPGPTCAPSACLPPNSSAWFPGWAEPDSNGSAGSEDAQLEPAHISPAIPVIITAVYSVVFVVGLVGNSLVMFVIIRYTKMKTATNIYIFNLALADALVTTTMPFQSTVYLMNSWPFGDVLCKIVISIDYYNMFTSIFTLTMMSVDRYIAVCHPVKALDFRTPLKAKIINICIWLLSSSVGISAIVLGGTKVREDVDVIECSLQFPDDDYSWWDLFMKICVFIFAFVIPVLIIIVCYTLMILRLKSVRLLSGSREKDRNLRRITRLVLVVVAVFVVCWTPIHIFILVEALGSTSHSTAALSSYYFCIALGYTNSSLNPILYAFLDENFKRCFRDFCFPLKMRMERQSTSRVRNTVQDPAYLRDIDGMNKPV
T1 sequence (P35372 whole entry): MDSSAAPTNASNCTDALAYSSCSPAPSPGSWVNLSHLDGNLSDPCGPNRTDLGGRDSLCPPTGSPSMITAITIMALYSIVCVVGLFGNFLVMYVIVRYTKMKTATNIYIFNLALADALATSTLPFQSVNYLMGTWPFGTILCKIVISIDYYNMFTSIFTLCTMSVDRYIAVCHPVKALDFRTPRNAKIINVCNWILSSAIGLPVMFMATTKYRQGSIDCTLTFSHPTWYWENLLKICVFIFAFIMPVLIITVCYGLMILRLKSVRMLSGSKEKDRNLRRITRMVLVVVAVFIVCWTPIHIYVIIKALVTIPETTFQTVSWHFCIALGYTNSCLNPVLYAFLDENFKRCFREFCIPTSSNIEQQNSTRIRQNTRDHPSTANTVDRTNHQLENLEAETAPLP

**Q.** What does the source list for `C[C@@H]1[C@H]2c3cc(N4CCOCC4)ccc3C[C@@H](c3ccc(N4CCOCC4)cc32)N1C`?
**A.** IC50 [1]: 7.5 µM; IC50 [2]: 0.69 µM; IC50 [3]: > 10 µM

**Q.** Which results are given for `C[C@@H]1[C@H]2c3cc(Nc4ccccc4)ccc3C[C@@H](c3ccc(Nc4ccccc4)cc32)N1CC1CC1`?
**A.** IC50 [1]: 0.89 µM; IC50 [2]: 0.082 µM; IC50 [3]: 1.2 µM

**Q.** Which results are given for `C[C@@H]1[C@H]2c3cc(O)ccc3C[C@@H](c3ccc(O)cc32)N1CC1CC1`?
**A.** IC50 [1]: 0.46 µM; IC50 [2]: 0.0064 µM; IC50 [3]: 0.204 µM

**Q.** Which IC50 [1] does the source give for `CN1[C@@H]2Cc3ccccc3[C@@H](c3ccccc32)[C@@H]1Cc1ccccc1` here?
**A.** 3.44 µM

**Q.** And the IC50 [2]?
**A.** 1.05 µM

**Q.** And the IC50 [3]?
**A.** 1.71 µM

**Q.** Which IC50 [1] does the source give for `C[C@@H]1[C@H]2c3ccccc3C[C@@H](c3ccccc32)N1CC1CC1` here?
**A.** > 10 µM

**Q.** What about the IC50 [2] of the same compound?
**A.** 1.08 µM

**Q.** What about the IC50 [3] of the same compound?
**A.** > 10 µM

**Q.** For `CC(=O)Oc1ccc2c(c1)[C@H]1c3cc(OC(C)=O)ccc3[C@H](C2)N(CC2CC2)[C@@H]1C`, which IC50 [1] is on record?
**A.** 3.3 µM

**Q.** What about the IC50 [2] of the same compound?
**A.** 0.044 µM

**Q.** What about the IC50 [3] of the same compound?
**A.** 2.02 µM

**Q.** For `C=CCN1[C@H](C)[C@H]2c3ccccc3C[C@H]1c1ccccc12`, which IC50 [1] is on record?
**A.** > 9.7 µM

**Q.** What about the IC50 [2] of the same compound?
**A.** 2 µM

**Q.** What about the IC50 [3] of the same compound?
**A.** > 4 µM

**Q.** What does the source list for `C[C@@H]1[C@H]2c3cc(Br)ccc3C[C@@H](c3ccc(Br)cc32)N1CC1CC1`?
**A.** IC50 [1]: > 10 µM; IC50 [2]: 2.05 µM; IC50 [3]: > 4.9 µM

**Q.** Which IC50 [1] does the source give for `C[C@H]1N[C@@H]2Cc3ccccc3[C@H]1c1ccccc12` here?
**A.** > 10 µM

**Q.** And the IC50 [2]?
**A.** 0.65 µM

**Q.** What about the IC50 [3] of the same compound?
**A.** > 10 µM

**Q.** With `CC(C)C[C@H]1[C@H]2c3ccccc3C[C@H](c3ccccc32)N1C` as the compound, how does the IC50 [1] read?
**A.** > 8.7 µM

**Q.** What about the IC50 [2] of the same compound?
**A.** 1.01 µM

**Q.** And the IC50 [3]?
**A.** 2.97 µM

**Q.** Which results are given for `Fc1ccc2c(c1)[C@H]1c3cc(F)ccc3[C@H](C2)N2CCC[C@@H]12`?
**A.** IC50 [1]: > 10 µM; IC50 [2]: 0.103 µM; IC50 [3]: > 6.4 µM

**Q.** Which results are given for `C[C@@H]1[C@H]2c3cc(O)ccc3C[C@@H](c3ccc(O)cc32)N1C`?
**A.** IC50 [1]: 1.3 µM; IC50 [2]: 0.016 µM; IC50 [3]: 0.961 µM

**Q.** What does the source list for `C[C@@H]1[C@H]2c3cc(N4CCN(C)CC4)ccc3C[C@@H](c3ccc(N4CCN(C)CC4)cc32)N1C`?
**A.** IC50 [1]: 2.5 µM; IC50 [2]: 0.053 µM; IC50 [3]: 3.2 µM

**Q.** Which IC50 [1] does the source give for `Oc1ccc2c(c1)[C@H]1c3cc(O)ccc3[C@H](C2)N2CCC[C@@H]12` here?
**A.** 3.8 µM

**Q.** And the IC50 [2]?
**A.** 0.13 µM

**Q.** What about the IC50 [3] of the same compound?
**A.** 7.2 µM

**Q.** For `c1ccc2c(c1)C[C@@H]1c3ccccc3[C@H]2[C@@H]2CCCCN12`, which IC50 [1] is on record?
**A.** > 10 µM

**Q.** What about the IC50 [2] of the same compound?
**A.** 0.39 µM

**Q.** What about the IC50 [3] of the same compound?
**A.** 7.4 µM

**Q.** With `COc1cc2c(cc1OC)[C@H]1c3cc(OC)c(OC)cc3[C@H](C2)N(CC2CC2)[C@@H]1C` as the compound, how does the IC50 [1] read?
**A.** > 10 µM

**Q.** And the IC50 [2]?
**A.** > 10 µM

**Q.** And the IC50 [3]?
**A.** > 10 µM

**Q.** And the NA [4]?
**A.** inactive

**Q.** What does the source list for `C[C@H]1[C@H]2c3ccccc3C[C@H](c3ccccc32)N1C`?
**A.** IC50 [1]: > 10 µM; IC50 [2]: 0.611 µM; IC50 [3]: > 10 µM

**Q.** Which results are given for `CC(=O)Oc1ccc2c(c1)[C@H]1c3cc(OC(C)=O)ccc3[C@H](C2)N2CCC[C@@H]12`?
**A.** IC50 [1]: 2.9 µM; IC50 [2]: 0.22 µM; IC50 [3]: > 6 µM

**Q.** Which results are given for `COc1ccc2c(c1)[C@H]1c3cc(OC)ccc3[C@H](C2)N(CC2CC2)[C@@H]1C`?
**A.** IC50 [1]: 6.63 µM; IC50 [2]: 1.03 µM; IC50 [3]: 5.33 µM

**Q.** What does the source list for `C[C@@H]1[C@H]2c3cc(Br)ccc3C[C@@H](c3ccc(Br)cc32)N1C`?
**A.** IC50 [1]: 8.84 µM; IC50 [2]: 0.36 µM; IC50 [3]: 6.92 µM

**Q.** For `CC(=O)Oc1ccc2c(c1)[C@H]1c3cc(OC(C)=O)ccc3[C@H](C2)N(C)[C@@H]1C`, which IC50 [1] is on record?
**A.** > 4.7 µM

**Q.** And the IC50 [2]?
**A.** 0.2 µM

**Q.** What about the IC50 [3] of the same compound?
**A.** > 9.5 µM

**Q.** Which results are given for `Brc1ccc(CNc2ccc3c(c2)[C@H]2c4cc(NCc5ccc(Br)cc5)ccc4[C@H](C3)N3CCC[C@@H]23)cc1`?
**A.** IC50 [1]: 5.3 µM; IC50 [2]: 0.12 µM; IC50 [3]: 7 µM

**Q.** With `CC(C)[C@H]1[C@H]2c3ccccc3C[C@H](c3ccccc32)N1C` as the compound, how does the IC50 [1] read?
**A.** > 10 µM

**Q.** And the IC50 [2]?
**A.** 0.695 µM

**Q.** What about the IC50 [3] of the same compound?
**A.** 3.41 µM

**Q.** With `C[C@@H]1[C@H]2c3cc(Nc4ccccc4)ccc3C[C@@H](c3ccc(Nc4ccccc4)cc32)N1C` as the compound, how does the IC50 [1] read?
**A.** 0.53 µM

**Q.** What about the IC50 [2] of the same compound?
**A.** 0.056 µM

**Q.** What about the IC50 [3] of the same compound?
**A.** 3.6 µM

**Q.** What does the source list for `CC(=O)N1[C@H](C)[C@H]2c3ccccc3C[C@H]1c1ccccc12`?
**A.** IC50 [1]: > 10 µM; IC50 [2]: > 9.5 µM; IC50 [3]: > 10 µM

**Q.** Which results are given for `Brc1ccc2c(c1)[C@H]1c3cc(Br)ccc3[C@H](C2)N2CCC[C@@H]12`?
**A.** IC50 [1]: 5.02 µM; IC50 [2]: 0.5 µM; IC50 [3]: 7.4 µM

**Q.** Which results are given for `C[C@@H]1[C@H]2c3cc(NCc4ccccc4)ccc3C[C@@H](c3ccc(NCc4ccccc4)cc32)N1CC1CC1`?
**A.** IC50 [1]: 0.049 µM; IC50 [2]: 0.007 µM; IC50 [3]: 0.031 µM

**Q.** With `C[C@@H]1[C@H]2c3ccccc3C[C@@H](c3ccccc32)N1C` as the compound, how does the IC50 [1] read?
**A.** > 10 µM

**Q.** What about the IC50 [2] of the same compound?
**A.** 0.23 µM

**Q.** What about the IC50 [3] of the same compound?
**A.** > 75 µM

**Q.** For `CN1[C@@H]2Cc3ccccc3[C@@H](c3ccccc32)[C@@H]1CCCO`, which IC50 [1] is on record?
**A.** > 10 µM

**Q.** What about the IC50 [2] of the same compound?
**A.** 1.15 µM

**Q.** What about the IC50 [3] of the same compound?
**A.** > 10 µM

**Q.** With `C[C@@H]1[C@H]2c3ccccc3C[C@@H](c3ccccc32)N1Cc1ccccc1` as the compound, how does the IC50 [1] read?
**A.** > 8.8 µM

**Q.** What about the IC50 [2] of the same compound?
**A.** > 10 µM

**Q.** And the IC50 [3]?
**A.** > 5.8 µM

**Q.** With `CN1CC[C@]23CCCC[C@H]2[C@H]1Cc1ccc(O)cc13` [LEVORPHANOL] as the compound, how does the IC50 [1] read?
**A.** 0.0051 µM

**Q.** What about the IC50 [3] of the same compound?
**A.** 0.004 µM

**Q.** Which results are given for `C[C@@H]1[C@H]2c3cc(NCc4ccccc4)ccc3C[C@@H](c3ccc(NCc4ccccc4)cc32)N1C`?
**A.** IC50 [1]: 0.12 µM; IC50 [2]: 0.008 µM; IC50 [3]: 0.64 µM; EC50 [5]: 4.3 µM

**Q.** Which results are given for `COc1ccc2c(c1)[C@H]1c3cc(OC)ccc3[C@H](C2)N2CCC[C@@H]12`?
**A.** IC50 [1]: 4.04 µM; IC50 [2]: 0.16 µM; IC50 [3]: > 10 µM

**Q.** For `COc1cc2c(cc1OC)[C@H]1c3cc(OC)c(OC)cc3[C@H](C2)N(C)[C@@H]1C`, which IC50 [1] is on record?
**A.** > 10 µM

**Q.** And the IC50 [2]?
**A.** > 10 µM

**Q.** And the IC50 [3]?
**A.** > 10 µM

**Q.** What about the NA [4] of the same compound?
**A.** inactive

**Q.** For `c1ccc2c(c1)C[C@H]1c3ccccc3[C@H]2[C@@H]2CCCN12`, which IC50 [1] is on record?
**A.** > 7.8 µM

**Q.** And the IC50 [2]?
**A.** 0.059 µM

**Q.** And the IC50 [3]?
**A.** 6.1 µM

**Q.** With `COc1ccc2c(c1)[C@H]1c3cc(OC)ccc3[C@H](C2)N(C)[C@@H]1C` as the compound, how does the IC50 [1] read?
**A.** > 10 µM

**Q.** What about the IC50 [2] of the same compound?
**A.** 0.42 µM

**Q.** What about the IC50 [3] of the same compound?
**A.** > 10 µM

**Q.** What about the NA [4] of the same compound?
**A.** inactive

**Q.** For `C[C@@H]1[C@H]2c3cc(N4CCN(C)CC4)ccc3C[C@@H](c3ccc(N4CCN(C)CC4)cc32)N1CC1CC1`, which IC50 [1] is on record?
**A.** 2.04 µM

**Q.** What about the IC50 [2] of the same compound?
**A.** 0.69 µM

**Q.** And the IC50 [3]?
**A.** 1.6 µM

**Q.** Which IC50 [1] does the source give for `COc1cc2c(cc1OC)[C@@H]1c3cc(OC)c(OC)cc3[C@@H](C2)N(C)[C@H]1C` here?
**A.** > 5.7 µM

**Q.** And the IC50 [3]?
**A.** > 10 µM

**Q.** And the NA [4]?
**A.** inactive
